INS-1E GSIS act: GLuc luminescence reporter in INS-1E cells, primary screen for activators of glucose-dependent secretion of insulin | INS-1E GLuc reporter insulin secretion, 2-3 h | activation, % at 16.6 µM | hit rate 0.61% among 370,000 | AID 743287;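 active means lowest replicate activation of at least 40%, so every replicate reaches that level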
E-sel inducer: E-selectin induction on HUVECs | P16581 | HUVEC E-selectin immunofluorescence imaging; normalized: neutral wells 0, TNF-alpha wells 100 | activation, % at 7.58 µM | hit rate 0.37% among 260,000 | AID 686992;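 active means mean E-selectin-positive cell signal at least 10% of the positive control, reached in at least 60% of replicates, without over 20% cell loss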
Target sequence (P16581 whole entry, looked up): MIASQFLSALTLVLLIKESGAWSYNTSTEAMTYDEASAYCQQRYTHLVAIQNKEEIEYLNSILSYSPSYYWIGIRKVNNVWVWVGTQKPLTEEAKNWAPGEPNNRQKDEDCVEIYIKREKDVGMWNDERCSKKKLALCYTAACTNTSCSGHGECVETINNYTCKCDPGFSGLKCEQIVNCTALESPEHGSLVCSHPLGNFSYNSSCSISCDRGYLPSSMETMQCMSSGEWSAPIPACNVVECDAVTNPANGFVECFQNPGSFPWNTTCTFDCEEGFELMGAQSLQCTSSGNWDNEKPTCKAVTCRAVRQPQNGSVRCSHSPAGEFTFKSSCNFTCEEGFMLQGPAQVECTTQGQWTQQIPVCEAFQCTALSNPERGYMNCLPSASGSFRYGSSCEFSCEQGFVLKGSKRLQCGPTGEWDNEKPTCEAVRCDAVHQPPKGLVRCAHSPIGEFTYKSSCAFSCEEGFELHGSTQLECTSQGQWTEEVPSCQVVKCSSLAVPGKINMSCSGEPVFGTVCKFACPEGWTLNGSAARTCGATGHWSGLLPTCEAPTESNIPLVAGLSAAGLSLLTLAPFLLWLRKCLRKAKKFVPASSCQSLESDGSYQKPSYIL
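System: HUVEC / Compound: single concentration / Signal: immunofluorescence imaging / Read-out: percent E-selectin-positive cells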
DENV2 CPE rescue: DENV2-induced cell death inhibition; AID 651640; hit rate 1.7% among 350,000; CPE inhibition, % at 9.99 µM; DENV2-infected cells, cytopathic effect rescue, plate reader; in the data active means CPE inhibition above about 20%, passing the limit was not always enough; tested in BHK-21 cells
ERAP1 inh: blocks human ERAP1 aminopeptidase activity. hit rate 0.15% among 340,000. inhibition, % at 10.7 µM. recombinant ERAP1, Leu-AMC fluorescence, 60 min;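 active means mean replicate inhibition of at least 30%, or all replicates individually reaching that 30% level; inactive means mean below 30% and not every replicate reaching it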
miR-122 sensor: blocks miR-122 activity in Huh7 sensor cells | Huh7 miR-122 Renilla luciferase sensor, 48 h; neutral wells = 0, positive control = 100 | activation (reporter increase), % at 12.5 µM | hit rate 0.3% among 340,000 | AID 602342;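 active means mean replicate activation score at least 90 and every replicate individually at or above 90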;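 further: higher luciferase means less miR-122 activity so hits act as miR-122 inhibitors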
CFTR F508del cor: CFTR F508del correction in bronchial cells. hit rate 0.36% among 350,000. activity (quench increase), % at 7.58 µM. CFBE cells, YFP halide quenching; stimulated with forskolin plus potentiator P3; % fluorescence drop versus neutral controls;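 active means mean added fluorescence quench of at least 8% versus neutral control, with both replicates also reaching 8%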;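 further: cells transiently co-express mutant CFTR-F508del with the halide-sensitive YFP; corrector assay measuring rescue of mutant channel to the surface after 24 h compound exposure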
Each line names hits and unclear results; the compound was inactive in the other large screens; ! = not confirmed by another sample. Compounds with a hit are over-represented: about 2.6% of the library has one in this group of screens.

O=C(C1CCCCC1)N1C[C@@H]2[C@H](c3ccccc31)[C@H](CO)N2C(=O)c1ccccc1	none
COc1ccc(C(C)(C)C)cc1S(=O)(=O)n1ccnc1C	miR-122 sensor 94.8 (no result: E-sel inducer)
COc1cc(/C=C/C(=O)Nc2nnc(CC(C)C)s2)cc(OC)c1OC	none (no result: miR-122 sensor, CFTR F508del cor)
COc1ccc(NS(=O)(=O)c2cc(NC(=O)COc3ccc(OC)cc3)ccc2N2CCOCC2)cc1	miR-122 sensor 110 (no result: E-sel inducer)
CCCC#Cc1ccc(CC[C@H]2O[C@H]3CC[C@@H](CO)O[C@H]3C[C@H]2NS(=O)(=O)c2ccccc2)cc1	none (no result: INS-1E GSIS act, E-sel inducer, miR-122 sensor)
CS(=O)(=O)NCCNc1cc(Cl)ccc1[N+](=O)[O-]	E-sel inducer 95
CN(C)C(=O)c1ccc(-c2ccc3c(c2)[C@H]2[C@H](CCN2C(=O)C2CCC2)[C@H](CO)N3C)cc1	none
COc1ccc(OC)c(S(=O)(=O)Nc2cc(OC)c(Cl)cc2OC)c1	none (no result: E-sel inducer, DENV2 CPE rescue, ERAP1 inh, CFTR F508del cor)
COCC(=O)Nc1ccc2c(c1)C(=O)N(C)[C@@H]1CC[C@@H](CC(=O)NCC3CC3)O[C@H]1CO2	none
O[C@@H]1CN(Cc2cccs2)[C@@H](c2ccccc2)C[C@H]1n1cc(-c2ccc(F)cc2)nn1	DENV2 CPE rescue 50.7 (no result: E-sel inducer)
COCCCN(C(=S)NC(=O)c1ccc(Br)cc1)c1c(N)n(Cc2ccccc2)c(=O)[nH]c1=O	none (no result: miR-122 sensor)
CCN1C(=NCCCCO)N[C@@H](c2cccc(C(F)(F)F)c2)C(C(=O)OC)=C1C	DENV2 CPE rescue 33
O=C1CCC(=O)N1CCC(c1ccc(F)cc1)c1ccco1 (stereo unspecified)	none (no result: E-sel inducer)
N#Cc1ccc(-c2ccc3c(c2)[C@H]2[C@H](CCN2S(=O)(=O)c2ccccc2F)[C@H](CO)N3)cc1	none (no result: ERAP1 inh)
O=S(=O)(NN=Cc1cccc(Cl)c1)c1ccccc1	DENV2 CPE rescue 27.7 (no result: miR-122 sensor)
C[C@H](CO)N1C[C@H](C)[C@@H](CN(C)C(=O)CC2CC2)Oc2cc(-c3cccnc3)ccc2S1(=O)=O	none
Cc1ccc(NC(=O)CSC2=NN3CCCC(=O)N=C3S2)c(C)c1	CFTR F508del cor 9.7
C[C@@H]1CN([C@H](C)CO)C(=O)c2cccc(NC(=O)Nc3ccccc3)c2O[C@@H]1CN(C)Cc1ccc(C(=O)O)cc1	none
CNC[C@H]1OCCCC[C@@H](C)Oc2ccc(NC(=O)Nc3ccccc3)cc2C(=O)N([C@@H](C)CO)C[C@@H]1C	none
COc1cc(/C=C/C(=O)Nc2nnc(CC(C)(C)C)s2)cc(OC)c1OC	DENV2 CPE rescue 100
N#C[C@H]1N[C@H](CO)[C@@H]1c1ccc(/C=C/c2ccccc2)cc1	none (no result: miR-122 sensor)
N#C[C@H]1N[C@H](CO)[C@H]1c1ccc(C#Cc2ccc(F)cc2)cc1	DENV2 CPE rescue 55 (no result: miR-122 sensor)
O=C(Nc1ccccc1F)N1C[C@@H]2[C@H](c3ccccc31)[C@H](CO)N2C(=O)C1CCCC1	none
COC(=O)CSc1nc(-c2ccccc2)nc2ccccc12	none (no result: E-sel inducer, DENV2 CPE rescue, miR-122 sensor)
CNC[C@H]1Oc2ccc(NS(=O)(=O)c3cccs3)cc2CC(=O)N([C@@H](C)CO)C[C@@H]1C	none (no result: E-sel inducer)
COc1ccc(NC(=O)C2(c3ccc(NC(=O)c4ccc(OC)cc4)cc3)CCCC2)cc1	INS-1E GSIS act 98 (no result: E-sel inducer, DENV2 CPE rescue, ERAP1 inh, CFTR F508del cor)
Cc1ccc(N2CC(O)Cn3c2nc2c3c(=O)n(C)c(=O)n2C)cc1 (stereo unspecified)	none (no result: E-sel inducer)
C[C@H]1CCCCO[C@H](CN(C)C(=O)Nc2ccc3c(c2)OCO3)[C@@H](C)CN([C@@H](C)CO)C(=O)c2cc(NC(=O)NC3CCCCC3)ccc2O1	DENV2 CPE rescue 85.4 (no result: ERAP1 inh)
O=C(Nc1nnc(-c2ccco2)s1)c1ccccc1	none (no result: E-sel inducer, DENV2 CPE rescue, ERAP1 inh, CFTR F508del cor)
COc1ccc(Br)cc1/C=N/NC(=O)C(c1ccncc1)N1CCOCC1 (stereo unspecified)	DENV2 CPE rescue 97.9 (no result: E-sel inducer)
N#C[C@@H]1N[C@H](CO)[C@H]1c1ccccc1	DENV2 CPE rescue 38 (no result: miR-122 sensor)
COc1ccc(C(=O)Nc2ccc3[nH]ccc3c2)cc1	E-sel inducer 34 (no result: ERAP1 inh, miR-122 sensor)
CCOC(=O)CN1CC23C=CC(O2)C(C(=O)NCCc2ccccc2)C3C1=O (stereo unspecified)	DENV2 CPE rescue 22 (no result: E-sel inducer)
CCCCN1CCC(CN2C(=O)C(=O)NC[C@@H]2Cc2ccccc2)CC1	none (no result: miR-122 sensor)
CCOC(=O)C1(C)CCCCN1C(=O)c1cccc(Cl)c1 (stereo unspecified)	INS-1E GSIS act 95.6
C[C@H](CO)N1C[C@H](C)[C@H](CN(C)Cc2ccc(Oc3ccccc3)cc2)Oc2ncc(-c3cncnc3)cc2C1=O	none
CO[C@@H]1CN(C)C(=O)c2cc(NS(C)(=O)=O)ccc2OC[C@@H](C)NC[C@H]1C	none (no result: miR-122 sensor)
COc1ccc(Cc2nnc(NC(=O)c3ccccc3Cl)s2)cc1OC	DENV2 CPE rescue 40.8 (no result: E-sel inducer)
COCCCNc1c2c3c(cccc3[nH]c1=O)C(=O)c1ccccc1-2	E-sel inducer inconclusive, CFTR F508del cor 46.0 (no result: INS-1E GSIS act)
CC(C)(C)S(=O)N1Cc2cc(C(=O)Nc3ccc(-c4ccccc4)cc3)nc(-c3cccc(-c4cccc(F)c4)c3)c2[C@@H]1CCO (stereo partly specified)	INS-1E GSIS act 189.5, E-sel inducer 28.9, DENV2 CPE rescue inconclusive (no result: miR-122 sensor)
C[C@H]1CN([C@@H](C)CO)C(=O)c2cc(-c3ccc(F)cc3)cnc2O[C@@H]1CN(C)C(=O)c1ccc(F)cc1	none
C[C@H]1CN([C@@H](C)CO)C(=O)c2cc(NC(=O)Cn3cnnn3)ccc2O[C@@H]1CN(C)Cc1ccc(Oc2ccccc2)cc1	E-sel inducer 48
C[C@H](CO)N1C[C@H](C)[C@@H](CN(C)C(=O)c2ccccn2)Oc2cc(C#Cc3ccccc3)ccc2S1(=O)=O	none
Cc1ccccc1S(=O)(=O)N1CC[C@@H]2[C@H](CO)Nc3ccc(-c4ccc(C#N)cc4)cc3[C@@H]21	DENV2 CPE rescue 25
O=C(C1CC1)N1CC2(C1)[C@@H](c1ccccc1)[C@@H](CO)N2CC1CCCC1	none (no result: miR-122 sensor)
C[C@H]1CCCCO[C@H](CN(C)S(=O)(=O)c2ccc(Cl)cc2)[C@@H](C)CN([C@@H](C)CO)C(=O)c2cc(NC(=O)Nc3cccc4ccccc34)ccc2O1	none
CCOc1ccc(-n2nnnc2-c2nc3ccccc3s2)cc1	INS-1E GSIS act 90 (no result: E-sel inducer, DENV2 CPE rescue, ERAP1 inh, miR-122 sensor, CFTR F508del cor)
CC[C@H](C)C(=O)O[C@H]1C[C@@H](C)C=C2C=C[C@H](C)[C@H](CC[C@@H]3C[C@@H](O)CC(=O)O3)[C@H]21	DENV2 CPE rescue 36!
COc1cc(C(=O)Nc2ccc(C)cc2)c2ccccc2n1	CFTR F508del cor 11.1
CCC(=O)N1[C@@H]2c3ccc(C4=CCCCC4)c(=O)n3C[C@H]1[C@H](CO)[C@H]2C(=O)N[C@H](C)c1ccccc1	DENV2 CPE rescue 93
